Experimental data published in ChEMBL document CHEMBL5724801, “EUbOPEN Chemogenomics Library - Multiplex” (2024).
Where “and” joins values, the source holds several entries; their conditions need not be identical. Equal entries are not always repeated.

System: Fibroblast
Experiment: Multiplex assay against human fibroblast
Format: toxicity, cell-based
In short: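 Cells were classed with CellPathfinder machine-learning gating, first as Hoechst high-intensity objects or normal cells, then (normal cells) as healthy, pyknosed or fragmented nuclei, and finally (pyknosed cells) as mitotic or apoptotic. Staining of live cells at seeding used Hoechst33342, BioTracker Green Microtubule Cytoskeleton Dye, MitoTracker Red and Annexin V Alexa Fluor 680, with imaging on a CQ1 microscope at 37°C and 5% CO2 after compound addition. Tubulin, mitochondrial-mass and membrane-permeability phenotypes are per cents of healthy-nucleus cells.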

[1] = 12 h, 1 µM, compound concentration 1 uM
[2] = 12 h, 10 µM, compound concentration 10 uM
[3] = 24 h, 1 µM, compound concentration 1 uM
[4] = 24 h, 10 µM, compound concentration 10 uM
[5] = 48 h, 1 µM, compound concentration 1 uM
[6] = 48 h, 10 µM, compound concentration 10 uM

## Cl.Clc1ccc2nsnc2c1NC1=NCCN1 [TIZANIDINE HYDROCHLORIDE]
[1]
  Population Apoptotic (%): 38% and 33%
  Population Fragmented Nuclei (%): 10% and 24%
  Population Healthy Nuclei (%): 72% and 49%
  Population Hoechst High Intensity Objects (%): 3% and 4%
  Population Membrane Permeable-Phenotype (%): 0% and 5%
  Population Mitochondria Different-Phenotype (%): 4% and 5%
  Population Mitotic Cells (%): 61% and 66%
  Population Normal (%): 96% and 95%
  Population Pyknosed Nuclei (%): 17% and 25%
  Population Tubulin-Different-Phenotype (%): 21% and 50%
  Total Cell Count: 155 and 182
[2]
  Population Apoptotic (%): 36% and 21%
  Population Fragmented Nuclei (%): 18% and 24%
  Population Healthy Nuclei (%): 60% and 45%
  Population Hoechst High Intensity Objects (%): 4%
  Population Membrane Permeable-Phenotype (%): 0% and 7%
  Population Mitochondria Different-Phenotype (%): 8% and 7%
  Population Mitotic Cells (%): 64% and 78%
  Population Normal (%): 95%
  Population Pyknosed Nuclei (%): 20% and 29%
  Population Tubulin-Different-Phenotype (%): 29% and 33%
  Total Cell Count: 129 and 143
[3]
  Population Apoptotic (%): 52% and 42%
  Population Healthy Nuclei (%): 76% and 49%
  Population Hoechst High Intensity Objects (%): 2% and 4%
  Population Membrane Permeable-Phenotype (%): 0% and 9%
  Population Mitochondria Different-Phenotype (%): 0% and 4%
  Population Mitotic Cells (%): 47% and 57%
  Population Normal (%): 97% and 95%
  Population Pyknosed Nuclei (%): 16% and 24%
  Total Cell Count: 146 and 182
[4]
  Population Apoptotic (%): 45% and 47%
  Population Fragmented Nuclei (%): 19%
  Population Healthy Nuclei (%): 60% and 48%
  Population Hoechst High Intensity Objects (%): 1% and 2%
  Population Membrane Permeable-Phenotype (%): 0% and 9%
  Population Mitochondria Different-Phenotype (%): 5% and 6%
  Population Mitotic Cells (%): 54% and 52%
  Population Normal (%): 98% and 97%
  Population Pyknosed Nuclei (%): 20% and 32%
  Population Tubulin-Different-Phenotype (%): 20% and 34%
  Total Cell Count: 122 and 135
[5]
  Population Apoptotic (%): 47% and 55%
  Population Fragmented Nuclei (%): 17% and 29%
  Population Healthy Nuclei (%): 71% and 47%
  Population Hoechst High Intensity Objects (%): 2% and 6%
  Population Membrane Permeable-Phenotype (%): 2% and 6%
  Population Mitochondria Different-Phenotype (%): 1% and 8%
  Population Mitotic Cells (%): 52% and 44%
  Population Normal (%): 97% and 93%
  Population Pyknosed Nuclei (%): 10% and 23%
  Population Tubulin-Different-Phenotype (%): 19% and 56%
  Total Cell Count: 167 and 166
[6]
  Population Apoptotic (%): 69% and 63%
  Population Fragmented Nuclei (%): 26% and 35%
  Population Healthy Nuclei (%): 56% and 42%
  Population Hoechst High Intensity Objects (%): 2%
  Population Membrane Permeable-Phenotype (%): 0% and 6%
  Population Mitochondria Different-Phenotype (%): 5% and 11%
  Population Mitotic Cells (%): 30% and 36%
  Population Normal (%): 97%
  Population Pyknosed Nuclei (%): 17% and 21%
  Population Tubulin-Different-Phenotype (%): 26% and 44%
  Total Cell Count: 133 and 141

## COCCNc1cc(NC(=O)N2CCCc3cc(CN4CCOCC4=O)c(C=O)nc32)ncc1C#N
[1]
  Population Fragmented Nuclei (%): 9.19% and 4.72%
  Population Healthy Nuclei (%): 62.7% and 77.36%
  Population Hoechst High Intensity Objects (%): 0%
  Population Membrane Permeable-Phenotype (%): 4.31% and 4.27%
  Population Mitochondria Different-Phenotype (%): 4.31% and 6.71%
  Population Mitotic Cells (%): 92.31% and 76.32%
  Population Normal (%): 100%
  Population Pyknosed Nuclei (%): 28.11% and 17.92%
  Population Tubulin-Different-Phenotype (%): 12.07% and 18.29%
  Total Cell Count: 185 and 212
[2]
  Population Apoptotic (%): 11.11% and 16.67%
  Population Fragmented Nuclei (%): 13.02% and 4.35%
  Population Healthy Nuclei (%): 54.17% and 72.83%
  Population Hoechst High Intensity Objects (%): 0% and 0.54%
  Population Membrane Permeable-Phenotype (%): 9.62% and 8.21%
  Population Mitochondria Different-Phenotype (%): 20.19% and 13.43%
  Population Mitotic Cells (%): 88.89% and 83.33%
  Population Normal (%): 100% and 99.46%
  Population Pyknosed Nuclei (%): 32.81% and 22.83%
  Population Tubulin-Different-Phenotype (%): 43.27% and 48.51%
  Total Cell Count: 192 and 185
[3]
  Population Fragmented Nuclei (%): 7.46% and 3.69%
  Population Healthy Nuclei (%): 72.64% and 83.41%
  Population Hoechst High Intensity Objects (%): 0%
  Population Membrane Permeable-Phenotype (%): 4.79% and 2.76%
  Population Mitochondria Different-Phenotype (%): 2.05% and 5.52%
  Population Mitotic Cells (%): 95% and 78.57%
  Population Normal (%): 100%
  Population Pyknosed Nuclei (%): 19.9% and 12.9%
  Population Tubulin-Different-Phenotype (%): 10.27% and 12.15%
  Total Cell Count: 201 and 217
[4]
  Population Apoptotic (%): 26.32% and 30%
  Population Fragmented Nuclei (%): 10.14% and 8.42%
  Population Healthy Nuclei (%): 71.5% and 70.53%
  Population Hoechst High Intensity Objects (%): 0%
  Population Membrane Permeable-Phenotype (%): 12.84% and 7.46%
  Population Mitochondria Different-Phenotype (%): 15.54% and 15.67%
  Population Mitotic Cells (%): 73.68% and 70%
  Population Normal (%): 100%
  Population Pyknosed Nuclei (%): 18.36% and 21.05%
  Population Tubulin-Different-Phenotype (%): 43.24% and 50.75%
  Total Cell Count: 207 and 190
[5]
  Population Apoptotic (%): 15.38% and 26.32%
  Population Fragmented Nuclei (%): 7.73% and 4.91%
  Population Healthy Nuclei (%): 86.7% and 86.61%
  Population Hoechst High Intensity Objects (%): 0%
  Population Membrane Permeable-Phenotype (%): 1.49% and 2.58%
  Population Mitochondria Different-Phenotype (%): 7.92% and 1.03%
  Population Mitotic Cells (%): 84.62% and 73.68%
  Population Normal (%): 100%
  Population Pyknosed Nuclei (%): 5.58% and 8.48%
  Population Tubulin-Different-Phenotype (%): 5.45% and 12.89%
  Total Cell Count: 233 and 224
[6]
  Population Apoptotic (%): 25% and 38.46%
  Population Fragmented Nuclei (%): 13.64% and 8.2%
  Population Healthy Nuclei (%): 79.09% and 84.7%
  Population Hoechst High Intensity Objects (%): 0%
  Population Membrane Permeable-Phenotype (%): 4.02% and 7.74%
  Population Mitotic Cells (%): 75% and 61.54%
  Population Normal (%): 100%
  Population Pyknosed Nuclei (%): 7.27% and 7.1%
  Population Tubulin-Different-Phenotype (%): 24.71% and 43.87%
  Total Cell Count: 220 and 183
